In ChEMBL document CHEMBL4602675, “The Marine Natural Product Manzamine A Inhibits Cervical Cancer by Targeting the SIX1 Protein” (J Nat Prod, 2020):
Active and inactive are the calls of the source. No cut-off for these calls is given here.

How the values were obtained:
[1] = system: Ca-Ski; test: Antiproliferative activity against human CaSki cells assessed as reduction in cell viability after 48 hrs by CellTiter-Glo assay; type: functional, cell-based
Outline: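 ATP-based luminescent viability readout. Cells were grown in DMEM with 10% FBS, 2 mM L-glutamine and penicillin-streptomycin at 37 °C, 5% CO2. 2 × 10^4 cells/well were seeded, then exposed the next day to 0–40 μM for 24, 48 or 72 h. % viability = 100 × treated/control. IC50 was fitted from a sigmoid dose-response curve. Run at least three times in quadruplicate; mean ± SEM.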

[2] = system: SiHa; test: Induction of apoptosis in human SiHa cells assessed as late apoptotic cells at 4 uM after 48 hrs by Annexin V-FITC/PI double staining based flow cytometric analysis (reference value: 2.3%); type: functional
[3] = system: HeLa; test: Cell cycle arrest in human HeLa cells assessed as accumulation at Sub G1 phase at 4 uM after 48 hrs by propidium iodide staining based flow cytometric analysis (reference value: 2.1%); type: functional
Outline: (§1)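 Cells in DMEM/10% FBS at 37 °C, 5% CO2 were given 4 μM for 24, 48 or 72 h, with DMSO as control. After trypsinization they were fixed in chilled 70% ethanol on ice for 30 min, treated with RNase A (1 mg/mL) for 30 min at room temperature, and stained with PI (20 μg/mL). At least 10 000 events were read by flow cytometry to give sub-G1, G0/G1, S and G2/M fractions; mean ± SEM.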

[4] = system: HeLa; test: Induction of apoptosis in human HeLa cells assessed as late apoptotic cells at 4 uM after 48 hrs by Annexin V-FITC/PI double staining based flow cytometric analysis (reference value: 4.4%); type: functional
[5] = system: SiHa; test: Cell cycle arrest in human SiHa cells assessed as decrease in accumulation at S phase at 4 uM incubated up to 72 hrs by propidium iodide staining based flow cytometric analysis; type: functional
Outline: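 Cells in DMEM with 10% FBS, 2 mM L-glutamine, pen-strep, 37 °C, 5% CO2; seeded and left overnight, then treated at 4 μM with DMSO as control. Harvested by trypsin at 24, 48 or 72 h, fixed in chilled 70% ethanol 30 min on ice, RNase A (1 mg/mL) 30 min at room temperature, PI (20 μg/mL). Flow cytometry, ≥10 000 events, G0/G1, S, G2/M fractions; mean ± SEM.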

[6] = biological target: T1, Homeobox protein SIX1 (Homo sapiens) (UniProt Q15475); test: Inhibition of SIX1 in human HeLa cells at 2 to 4 uM after 48 hrs by Western blot analysis; type: cell-based
T1 sequence (whole entry): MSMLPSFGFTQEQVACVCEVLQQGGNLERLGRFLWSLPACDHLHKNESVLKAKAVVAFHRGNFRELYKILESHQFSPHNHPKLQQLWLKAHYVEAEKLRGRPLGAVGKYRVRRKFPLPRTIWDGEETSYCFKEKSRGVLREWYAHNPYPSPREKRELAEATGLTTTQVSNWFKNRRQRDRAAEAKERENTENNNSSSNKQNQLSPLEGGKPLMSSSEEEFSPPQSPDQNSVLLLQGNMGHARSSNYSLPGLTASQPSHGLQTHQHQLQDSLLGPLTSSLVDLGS
Outline: (§2)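 Cells were seeded at 1 × 10^6 per 100 mm dish and treated next day with 2 or 4 μM for 48 h. They were trypsinised, PBS-washed and lysed in RIPA with protease inhibitors. Equal protein was run on SDS-PAGE and transferred to PVDF. Primary antibodies were used at 1:500, with BSA 3% for blocking and antibodies for CK2α, Rb and pRb, otherwise 5% milk in TBST. HRP secondary at 1:2000, chemiluminescence detection.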

[7] = system: HeLa; test: Cell cycle arrest in human HeLa cells assessed as accumulation at Sub G1 phase at 4 uM after 24 hrs by propidium iodide staining based flow cytometric analysis (reference value: 2.2%); type: functional; outline: as §1
[8] = system: Ca-Ski; test: Induction of apoptosis in human CaSki cells assessed as early apoptotic cells at 4 uM after 48 hrs by Annexin V-FITC/PI double staining based flow cytometric analysis (reference value: 4.4%); type: functional
[9] = biological target: Casein kinase II subunit alpha (Homo sapiens) (UniProt P68400); test: Inhibition of CK2alpha in human SiHa cells at 2 to 4 uM after 48 hrs by Western blot analysis; type: cell-based; outline: as §2
[10] = biological target: Casein kinase II subunit alpha (Homo sapiens) (UniProt P68400); test: Potency index, ratio for inhibition activity of apigenin to test compound for inhibition of CK2alpha in human C33A cells after 48 hrs by Western blot analysis; type: cell-based; conditions: C-33-A
Outline: (§3)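 Cells plated at 1 × 10^6 per 100 mm dish and treated next day for 48 h with test compound (2 or 4 μM) or apigenin (10, 20 or 40 μM). RIPA lysates with protease inhibitors; equal protein loaded for SDS-PAGE, then PVDF transfer. Blocked in 5% milk/TBST (3% BSA for CK2α); anti-SIX1 or anti-CK2α 1:500, HRP secondary 1:2000; chemiluminescent detection.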

[11] = system: C-33-A; test: Induction of apoptosis in human C33A cells assessed as early apoptotic cells at 4 uM after 24 hrs by Annexin V-FITC/PI double staining based flow cytometric analysis (reference value: 4.3%); type: functional
[12] = system: Ca-Ski; test: Induction of apoptosis in human CaSki cells assessed as apoptotic cells at 4 uM after 48 hrs by Annexin V-FITC/PI double staining based flow cytometric analysis (reference value: […]); type: functional
[13] = biological target: Casein kinase II subunit alpha (Homo sapiens) (UniProt P68400); test: Potency index, ratio for inhibition activity of apigenin to test compound for inhibition of CK2alpha in human CaSki cells after 48 hrs by Western blot analysis; type: cell-based; conditions: Ca-Ski; outline: as §3
[14] = biological target: Casein kinase II subunit alpha (Homo sapiens) (UniProt P68400); test: Inhibition of CK2alpha in human CaSki cells at 2 to 4 uM after 48 hrs by Western blot analysis; type: cell-based; conditions: Ca-Ski; outline: as §2
[15] = system: C-33-A; test: Cell cycle arrest in human C33A cells assessed as accumulation at Sub G1 phase at 4 uM after 72 hrs by propidium iodide staining based flow cytometric analysis (reference value: 0.7%); type: functional; outline: as §1
[16] = system: SiHa; test: Effect on total-Rb in human SiHa cells assessed decrease in Rb protein level at 2 to 4 uM after 48 hrs by Western blot analysis; type: ADME, cell-based; outline: as §2
[17] = system: Ca-Ski; test: Induction of apoptosis in human CaSki cells assessed as early apoptotic cells at 4 uM after 24 hrs by Annexin V-FITC/PI double staining based flow cytometric analysis (reference value: 12.2%); type: functional
[18] = system: SiHa; test: Cell cycle arrest in human SiHa cells assessed as accumulation at G0/G1 phase at 4 uM after 72 hrs by propidium iodide staining based flow cytometric analysis (reference value: 72.8%); type: functional; outline: as §1
[19] = system: SiHa; test: Cell cycle arrest in human SiHa cells assessed as accumulation at G0/G1 phase at 4 uM after 48 hrs by propidium iodide staining based flow cytometric analysis (reference value: 72.7%); type: functional; outline: as §1
[20] = system: Ca-Ski; test: Cell cycle arrest in human CaSki cells assessed as accumulation at G2/M phase at 4 uM after 48 hrs by propidium iodide staining based flow cytometric analysis (reference value: 29.5%); type: functional; outline: as §1
[21] = biological target: T1, Homeobox protein SIX1 (Homo sapiens); test: Potency index, ratio for inhibition activity of apigenin to test compound for inhibition of SIX1 in human CaSki cells after 48 hrs by Western blot analysis; type: cell-based; conditions: Ca-Ski; outline: as §3
[22] = system: SiHa; test: Induction of apoptosis in human SiHa cells assessed as apoptotic cells at 4 uM after 48 hrs by Annexin V-FITC/PI double staining based flow cytometric analysis (reference value: 6.4%); type: functional

Sequence of Casein kinase II subunit alpha (Homo sapiens) (P68400 whole entry, looked up): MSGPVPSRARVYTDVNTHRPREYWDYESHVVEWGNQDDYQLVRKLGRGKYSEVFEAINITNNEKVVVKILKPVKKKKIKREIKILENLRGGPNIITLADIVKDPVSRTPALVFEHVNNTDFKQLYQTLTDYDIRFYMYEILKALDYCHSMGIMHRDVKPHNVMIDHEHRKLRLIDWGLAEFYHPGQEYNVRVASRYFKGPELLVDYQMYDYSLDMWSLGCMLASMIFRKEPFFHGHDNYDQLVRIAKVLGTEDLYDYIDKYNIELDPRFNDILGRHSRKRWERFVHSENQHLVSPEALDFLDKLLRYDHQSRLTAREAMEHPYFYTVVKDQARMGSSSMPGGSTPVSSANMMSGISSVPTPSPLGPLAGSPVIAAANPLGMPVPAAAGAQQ

O[C@]12C=C(c3nccc4c3[nH]c3ccccc34)[C@@H]3CCN(CCCC/C=C\CC1)C[C@@]31C[C@@H]3/C=C\CCCCN3[C@H]12 [MANZAMINE A]
IC50 [1]: 19.9 µM | Activity [2]: 4.2% | Activity [3]: 5.1% | Activity [4]: 14.1% | Activity [5]: Active | inhibition [6]: Active | Activity [7]: 2.1% | Activity [8]: 13.4% | inhibition [9]: Active | Ratio [10]: 10 | Activity [11]: 17.4% | Activity [12]: 23.2% | Ratio [13]: 10 | inhibition [14]: Active | Activity [15]: 31.3% | Activity [16]: Toxic | Activity [17]: 16.9% | Activity [18]: 78.6% | Activity [19]: 86.4% | Activity [20]: 10.1% | Ratio [21]: 10 | Activity [22]: 33.6%
